Active and inactive are the calls of the source. The calls are words filed in the database; no cut-off is given here.
Key:
[1] = test system: Plasmodium falciparum; test: Antiplasmodial activity against Plasmodium falciparum Dd2 assessed as reduction in parasite growth after 72 hrs by SYBR Green 1 staining based assay; assay type: functional, organism-based; settings: read-out: IC50
Method in brief: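 Dd2 cultures started at ring stage, 1% hematocrit and 1% parasitemia. Grown 72 h at 37 °C in 5% CO2/5% O2/90% N2 across increasing drug concentrations. Viability read by SYBR Green I DNA quantitation in lysis buffer. IC50 from nonlinear regression; mean of three independent determinations, each in triplicate, ± SEM.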

[2] = Hemolytic activity in human RBC; assay type: cell-based, Erythrocyte; settings: human red blood cells (erythrocytes)
[3] = test system: Plasmodium falciparum; test: Antiplasmodial activity against Plasmodium falciparum Dd2 schizonts form infected in erythrocytes assessed as reduction in reinvasion at 1 uM after 6 hrs by Giemsa staining based light microscopic method; assay type: functional, organism-based
Method in brief: (§1)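 Compound added at schizont stage (40–42 post-invasion). Morphology assessed on Giemsa-stained thin blood smears at 6, 24 and 48 h of treatment and compared with untreated controls. Two or more independent experiments.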

[4] = test system: Plasmodium falciparum; test: Antiplasmodial activity against Plasmodium falciparum Dd2 schizonts form infected in erythrocytes assessed as reduction in trophozoites formation at 1 uM after 48 hrs by Giemsa staining based light microscopic method; assay type: functional, organism-based; method in brief: as §1
[5] = test system: Plasmodium falciparum; test: Antiplasmodial activity against Plasmodium falciparum Dd2 schizonts form infected in erythrocytes assessed as reduction in parasite growth at 1 uM after 6 hrs by Giemsa staining based light microscopic method; assay type: functional, organism-based; method in brief: as §1
[6] = test system: Plasmodium falciparum; test: Antiplasmodial activity against Plasmodium falciparum Dd2 schizonts form infected in erythrocytes assessed as reduction in ring stage formation at 1 uM after 6 hrs by Giemsa staining based light microscopic method; assay type: functional, organism-based; method in brief: as §1
[7] = test system: Plasmodium falciparum; test: Antiplasmodial activity against Plasmodium falciparum Dd2 schizonts form infected in erythrocytes assessed as morphological defects formation at 1 uM after 48 hrs by Giemsa staining based light microscopic method; assay type: functional, organism-based; method in brief: as §1
[8] = test system: Plasmodium falciparum; test: Antiplasmodial activity against Plasmodium falciparum Dd2 schizonts form infected in erythrocytes assessed as morphological defects at 0.5 uM after 48 hrs by Giemsa staining based light microscopic method; assay type: functional, organism-based; method in brief: as §1
[9] = test system: Plasmodium falciparum; test: Antiplasmodial activity against Plasmodium falciparum Dd2 schizonts form infected in erythrocytes assessed as reduction in trophozoites formation at 0.5 uM after 48 hrs by Giemsa staining based light microscopic method; assay type: functional, organism-based; method in brief: as §1
[10] = test system: Plasmodium falciparum; test: Antiplasmodial activity against Plasmodium falciparum Dd2 schizonts form infected in erythrocytes assessed as reduction in ring stage formation at 0.5 uM after 6 hrs by Giemsa staining based light microscopic method; assay type: functional, organism-based; method in brief: as §1
[11] = test system: Plasmodium falciparum; test: Antiplasmodial activity against Plasmodium falciparum Dd2 schizonts form infected in erythrocytes assessed as reduction in reinvasion at 0.5 uM after 6 hrs by Giemsa staining based light microscopic method; assay type: functional, organism-based; method in brief: as §1
[12] = test system: Plasmodium falciparum; test: Antiplasmodial activity against Plasmodium falciparum Dd2 schizonts form infected in erythrocytes assessed as reduction in parasite growth at 0.5 uM after 6 hrs by Giemsa staining based light microscopic method; assay type: functional, organism-based; method in brief: as §1
[13] = test system: Plasmodium falciparum; test: Antiplasmodial activity against Plasmodium falciparum Dd2 schizonts form infected in erythrocytes assessed as reduction in ring stage formation at 1.25 uM after 6 hrs by Giemsa staining based light microscopic method; assay type: functional, organism-based
Method in brief: (§2)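 Dd2 intraerythrocytic cultures were treated either at ring stage (2–4 h post-invasion) or at schizont stage (40–42 post-invasion). Development and morphology were followed by light microscopy of Giemsa-stained thin blood smears at 6, 24, 48 and 72 h of treatment and compared with untreated controls. Data come from two or more independent experiments.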

[14] = test system: Plasmodium falciparum; test: Antiplasmodial activity against Plasmodium falciparum Dd2 schizonts form infected in erythrocytes assessed as reduction in parasite growth at 1.25 uM after 6 hrs by Giemsa staining based light microscopic method; assay type: functional, organism-based; method in brief: as §2
[15] = test system: Plasmodium falciparum; test: Antiplasmodial activity against Plasmodium falciparum Dd2 schizonts form infected in erythrocytes assessed as reduction in reinvasion at 1.25 uM after 6 hrs by Giemsa staining based light microscopic method; assay type: functional, organism-based; method in brief: as §2
[16] = test system: Plasmodium falciparum; test: Antiplasmodial activity against Plasmodium falciparum Dd2 ring stage form infected in erythrocytes assessed as reduction in reinvasion at 0.5 uM after 48 to 72 hrs by Giemsa staining based light microscopic method; assay type: functional, organism-based
Method in brief: (§3)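 Compound added at ring stage (2–4 h post-invasion). Development followed on Giemsa-stained thin blood smears after 6, 24, 48 and 72 h of treatment and compared with untreated controls. Two or more independent experiments.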

[17] = test system: Plasmodium falciparum; test: Antiplasmodial activity against Plasmodium falciparum Dd2 ring stage form infected in erythrocytes assessed as reduction in parasite growth at 0.5 uM after 6 to 72 hrs by Giemsa staining based light microscopic method; assay type: functional, organism-based; method in brief: as §3
[18] = test system: A2780; test: Cytotoxicity against human A2780 cells assessed as reduction in cell viability after 2 days by AlamarBlue assay; assay type: ADME, cell-based; settings: A2780, 48 h
[19] = test system: Plasmodium falciparum; test: Antiplasmodial activity against Plasmodium falciparum Dd2 ring stage form infected in erythrocytes assessed as reduction in reinvasion at 1 uM after 48 to 72 hrs by Giemsa staining based light microscopic method; assay type: functional, organism-based; method in brief: as §3
[20] = test system: Plasmodium falciparum; test: Antiplasmodial activity against Plasmodium falciparum Dd2 ring stage form infected in erythrocytes assessed as reduction in parasite growth at 1 uM after 6 to 72 hrs by Giemsa staining based light microscopic method; assay type: functional, organism-based; method in brief: as §3
[21] = Plasmodium falciparum, Dd2, 72 h

Structure (SMILES): CCCCCCCC/C=C\c1c(C)nc(CCCOC)c(/C=C\CCCCCCCC)c1C
- IC50 [1, 21]: 19.3 µM

Structure (SMILES): CCCCCCCC/C=C\c1c(C)nc(C)c(/C=C\CCCCCCCC)c1C
- IC50 [1, 21]: > 20 µM

Structure (SMILES): CCCCCCCC/C=C\c1c(C)c(/C=C\CCCCCCCC)c2[n+](c1C)CCC2 [AANIBAMINE]
- HC50 [2]: > 58 µM
- IC50 [1]: 0.11 µM

Structure (SMILES): CCCCCCCC/C=C/c1c(C)cc(C)nc1CCCOC
- IC50 [1, 21]: > 20 µM

Structure (SMILES): CCCCCCCC/C=C/c1c(C)c(/C=C/CCCCCCCC)c2[n+](c1C)CCCC2
- Activity [3]: inactive
- HC50 [2]: > 58 µM
- IC50 [1, 21]: 0.061 µM
- Activity [4]: Active
- Activity [5]: inactive
- Activity [6]: inactive
- Activity [7]: Active

Structure (SMILES): CCCCCCCC/C=C\c1c(C)c(/C=C\CCCCCCCC)c2[n+](c1C)CCC2
- Activity [8]: Active
- Activity [9]: Active
- Activity [10]: inactive
- Activity [11]: inactive
- Activity [12]: inactive
- Activity [13]: inactive
- Activity [14]: inactive
- Activity [15]: inactive

Structure (SMILES): CCCCCCCCCCc1c(C)nc(C)c(CCCCCCCCCC)c1C
- IC50 [1, 21]: > 20 µM

Structure (SMILES): CCCCCCCC/C=C/c1c(C)cc2[n+](c1C)CCC2
- Activity [10]: inactive
- IC50 [1, 21]: 0.171 µM
- Activity [16]: inactive
- Activity [11]: inactive
- Activity [12]: inactive
- Activity [17]: inactive

Structure (SMILES): C=CCc1c(O)c(OC)cc2c1O[C@H](c1ccc3c(c1)OCO3)[C@H]2C
- IC50 [1, 21]: 30 µM
- IC50 [18]: 10 to 35 µM

Structure (SMILES): C[C@@H]1CC[C@H]2[C@@H](C)C(=O)O[C@@H]3O[C@@]4(C)CC[C@@H]1[C@]32OO4 [ARTEMISININ]
- IC50 [1, 21]: 0.0065 µM

Structure (SMILES): CCCCCCCC/C=C/c1c(C)cc(C)nc1C
- IC50 [1, 21]: > 20 µM

Structure (SMILES): CCCCCCCC/C=C\c1c(C)cc(C)nc1CCCOC
- IC50 [1, 21]: 8.8 µM

Structure (SMILES): COc1cc(C/C=C(\C)CCC=C(C)C)c(O)c(-c2cc3cc(OC)cc(C/C=C(\C)CCC=C(C)C)c3oc2=O)c1
- IC50 [1, 21]: 18.2 µM

Structure (SMILES): CCCCCCCC/C=C\c1c(C)cc2[n+](c1C)CCC2
- Activity [3]: inactive
- IC50 [1, 21]: 0.142 µM
- Activity [5]: inactive
- Activity [6]: inactive
- Activity [19]: inactive
- Activity [20]: inactive

Structure (SMILES): CCCCCCCC/C=C\c1c(C)cc(C)nc1C
- IC50 [1, 21]: > 20 µM

Structure (SMILES): CCCCCCCC/C=C/c1c(C)nc(C)c(/C=C/CCCCCCCC)c1C
- IC50 [1, 21]: > 20 µM

Structure (SMILES): CCCCCCCC/C=C/c1c(C)cc(C)[n+]2c1CCC2
- Activity [10]: inactive
- IC50 [1, 21]: 0.058 µM
- Activity [16]: inactive
- Activity [11]: inactive
- Activity [12]: inactive
- Activity [17]: inactive

Structure (SMILES): CCCCCCCCCCc1c(C)cc(C)nc1CCCOC
- IC50 [1, 21]: > 20 µM

Structure (SMILES): CCCCCCCC/C=C\c1c(C)nc(C)c(/C=C/CCCCCCCC)c1C
- IC50 [1, 21]: 20 µM

Structure (SMILES): CCCCCCCC/C=C/c1c(C)c(/C=C/CCCCCCCC)c2[n+](c1C)CCCCC2
- Activity [8]: Active
- Activity [9]: Active
- Activity [10]: inactive
- HC50 [2]: > 58 µM
- IC50 [1, 21]: 0.06 µM
- Activity [11]: inactive
- Activity [12]: inactive

Structure (SMILES): CCCCCCCCCCc1c(C)cc(C)nc1C
- IC50 [1, 21]: > 20 µM

— ChEMBL document CHEMBL4613213, “Anibamine and Its Analogues: Potent Antiplasmodial Agents from Aniba citrifolia” (J Nat Prod, 2020)
